From ChEMBL document CHEMBL1134785, “Synthesis and biological evaluation of prostaglandin-F alkylphosphinic acid derivatives as bone anabolic agents for the treatment of osteoporosis” (J Med Chem, 2001)
pIC50: −log10 of the molar value.

Tests used:
Rattus norvegicus [1] = assay: Derived trabecular no […]measured using micro Computed Tomography(CT) after a dose of 300 ug/kg in Vertebral Bone; format: functional, Trabecula
How it was run: (§1)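 Micro-CT of the fifth lumbar vertebra, measuring cancellous bone volume and architecture. Rats were 6 months old, OVX 60 days before treatment, then dosed daily for 60 days. Test-agent doses were 10–3000 µg/kg, given as a once-daily subcutaneous injection; 6 mg/kg/day was given to the positive-control group. Groups were compared with vehicle by ANOVA plus LSD test.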

Rattus norvegicus [2] = assay: Marrow area (mm) measured Histomorphometrically after a dose of 1000 ug/kg in tibial diaphysis; format: functional
How it was run: (§2)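 Six-month-old rats, bilaterally ovariectomized, 6-8 per group, on natural chow. After 60 days they received once-daily subcutaneous dosing for 60 days at 0.01–3.0 mg/kg. Vehicle was acetate-buffered saline with methylcellulose and polyoxyethylenesorbitan monooleate. Labels were xylenol orange 90 mg/kg before treatment and calcein 10 mg/kg 14 and 4 days before sacrifice. Tibial histomorphometry was read under fluorescent light, with ANOVA/LSD versus vehicle.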

Rattus norvegicus [3] = assay: Trabecular thickness […] measured Histomorphometrically after a dose of 100 ug/kg in proximal tibial metaphysis; format: functional, Trabecula
How it was run: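 Six-month-old rats were ovariectomized, and 60 days later daily subcutaneous dosing began for 60 days, with vehicle of acetate-buffered saline, methylcellulose and polysorbate. Xylenol orange (90 mg/kg) labelled bone pre-treatment and calcein (10 mg/kg) 14 and 4 days pre-sacrifice. Histomorphometry covered the proximal tibial metaphysis 1-4 mm distal to the growth plate-metaphyseal junction. Groups were 6-8 rats, compared by ANOVA/LSD vs vehicle.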

Rattus norvegicus [4] = assay: Bone Volume /Tissue Volume (%)measured using micro Computed Tomography(CT) after a dose of 10 ug/kg in Vertebral Bone; format: functional; conditions: at 10 µg/kg
Rattus norvegicus [5] = assay: Derived trabecular no […]measured using micro Computed Tomography(CT) after a dose of 100 ug/kg in Vertebral Bone; format: functional, Trabecula; how it was run: as §1
Rattus norvegicus [6] = assay: Bone formation rate/bone volume (%/year)bone measured Histomorphometrically after a dose of 10 ug/kg in proximal tibial metaphysis; format: functional; conditions: at 10 µg/kg
Rattus norvegicus [7] = assay: connectivity density (mm-3) using micro Computed Tomography(CT) after a does of 1000 ug/kg in Vertebral Bone; format: functional
How it was run: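 Rats were ovariectomized at 6 months of age and, after 60 days, dosed subcutaneously once daily for 60 days, with vehicle of acetate-buffered saline, methylcellulose and polysorbate. At necropsy the fifth lumbar vertebra was scanned by micro-CT to obtain cancellous architecture. Groups were 6-8 rats; results were compared to vehicle by ANOVA with least significant difference test.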

Rattus norvegicus [8] = assay: Directly measured thickness(um) using micro Computed Tomography(CT) after a dose of 300 ug/kg in Vertebral Bone; format: functional; how it was run: as §1
Rattus norvegicus [9] = assay: Bone formation rate/tissue volume (%/year)bone measured Histomorphometrically after a dose of 10 ug/kg in proximal tibial metaphysis; format: functional; conditions: at 10 µg/kg
Rattus norvegicus [10] = assay: Bone Volume /Tissue Volume (%)measured using micro Computed Tomography(CT) after a dose of 300 ug/kg in Vertebral Bone; format: functional; conditions: at 300 µg/kg
Rattus norvegicus [11] = assay: Periosteal mineralizing surface (%) measured Histomorphometrically after a dose of 1000 ug/kg in tibial diaphysis; format: functional
How it was run: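 Rats on natural chow (1.46% Ca) were bilaterally ovariectomized at 6 months and left untreated for 60 days. They then received once-daily subcutaneous doses for 60 days, with vehicle of acetate-buffered saline, methylcellulose and polysorbate. Xylenol orange (90 mg/kg) was given before treatment and calcein (10 mg/kg) 14 and 4 days before sacrifice. Tibiae were analysed by fluorescent histomorphometry, 6-8 rats/group, ANOVA/LSD vs vehicle.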

Prostacyclin receptor = Prostacyclin receptor (Homo sapiens, UniProt P43119); assay: In vitro binding at prostanoid IP receptor using [3H]iloprost as radioligand
Chain of Prostacyclin receptor (P43119 whole entry): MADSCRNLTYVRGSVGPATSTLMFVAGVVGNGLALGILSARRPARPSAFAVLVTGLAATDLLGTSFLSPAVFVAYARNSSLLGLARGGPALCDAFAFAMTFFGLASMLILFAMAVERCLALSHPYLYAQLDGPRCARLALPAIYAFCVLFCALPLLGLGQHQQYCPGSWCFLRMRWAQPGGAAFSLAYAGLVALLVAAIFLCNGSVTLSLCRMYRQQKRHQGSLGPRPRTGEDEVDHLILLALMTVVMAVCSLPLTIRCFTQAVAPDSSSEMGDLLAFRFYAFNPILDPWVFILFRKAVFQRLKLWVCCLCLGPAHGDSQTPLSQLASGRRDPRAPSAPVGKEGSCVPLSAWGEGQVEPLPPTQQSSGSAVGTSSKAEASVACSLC
How it was run: (§3)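 Receptors stably expressed in CHO cells, collected 4-5 days after seeding. Membranes made by lysis (Tris, EDTA, protease inhibitors) and 100000g pellet, then resuspended at 1 mg protein/mL in TME. Radioligands at 5 nM: [3H]PGE2 for EP2/EP3/EP4, [3H]Iloprost for IP, [3H]SQ-29548 for TP. Competition binding with filtration and counting.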

Rattus norvegicus [12] = assay: Periosteal mineral apposition rate ([…]) measured Histomorphometrically after a dose of 100 ug/kg in tibial diaphysis; format: functional; how it was run: as §2
Thromboxane A2 receptor = molecular target: T1, Thromboxane A2 receptor (Homo sapiens, UniProt P21731); assay: In vitro binding at TP human prostaglandin receptor using [3H]SQ-29,548 as radioligand; how it was run: as §3
T1 sequence (P21731 whole entry): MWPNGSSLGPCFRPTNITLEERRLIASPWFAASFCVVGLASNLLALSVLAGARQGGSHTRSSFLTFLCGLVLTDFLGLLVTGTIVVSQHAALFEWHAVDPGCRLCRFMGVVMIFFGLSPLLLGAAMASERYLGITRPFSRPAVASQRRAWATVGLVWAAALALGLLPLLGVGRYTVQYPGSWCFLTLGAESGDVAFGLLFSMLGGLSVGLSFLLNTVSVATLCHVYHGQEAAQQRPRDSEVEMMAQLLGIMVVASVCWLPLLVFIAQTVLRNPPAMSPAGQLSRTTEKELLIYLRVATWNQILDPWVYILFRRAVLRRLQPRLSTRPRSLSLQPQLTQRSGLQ

Rattus norvegicus [13] = assay: Bone Volume /Tissue Volume (%)measured Histomorphometrically after a dose of 300 ug/kg in proximal tibial metaphysis; format: functional; conditions: at 300 µg/kg
Rattus norvegicus [14] = assay: Periosteal mineral apposition rate ([…]) measured Histomorphometrically after a dose of 30 ug/kg in tibial diaphysis; format: functional; how it was run: as §2
Rattus norvegicus [15] = assay: Mineralizing surface/bone surface(%) measured Histomorphometrically after a dose of 300 ug/kg in proximal tibial metaphysis; format: functional
How it was run: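 Ovariectomized six-month-old rats, 6-8 per group, were dosed subcutaneously once daily at 0.01–3.0 mg/kg for 60 days, starting 60 days after surgery. Vehicle was acetate-buffered saline, methylcellulose and polyoxyethylenesorbitan monooleate. Labels were xylenol orange 90 mg/kg pretreatment and calcein 10 mg/kg at 14 and 4 days before necropsy. Histomorphometry covered the proximal tibial metaphysis, 1–4 mm distal to the growth plate–metaphyseal junction. ANOVA/LSD versus vehicle.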

[16] = molecular target: T2, Prostaglandin E2 receptor EP3 subtype (Homo sapiens, UniProt P43115); assay: In vitro binding at EP3 human prostaglandin receptor using [3H]PGE-2 as radioligand; how it was run: as §3
T2 sequence (P43115 whole entry): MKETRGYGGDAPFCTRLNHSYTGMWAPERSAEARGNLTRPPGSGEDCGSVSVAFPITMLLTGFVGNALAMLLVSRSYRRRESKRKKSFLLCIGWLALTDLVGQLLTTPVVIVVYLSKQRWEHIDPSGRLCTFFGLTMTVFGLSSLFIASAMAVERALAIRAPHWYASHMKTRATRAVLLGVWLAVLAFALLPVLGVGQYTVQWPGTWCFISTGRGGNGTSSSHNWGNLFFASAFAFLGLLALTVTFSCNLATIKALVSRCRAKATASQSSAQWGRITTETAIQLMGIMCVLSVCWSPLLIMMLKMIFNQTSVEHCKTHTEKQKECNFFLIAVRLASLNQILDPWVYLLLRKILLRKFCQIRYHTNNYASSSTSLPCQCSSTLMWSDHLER

Rattus norvegicus [17] = assay: Bone Volume /Tissue Volume (%)measured Histomorphometrically after a dose of 10 ug/kg in proximal tibial metaphysis; format: functional; conditions: at 10 µg/kg
Rattus norvegicus [18] = assay: Bone formation rate/bone volume (%/year)bone measured Histomorphometrically after a dose of 30 ug/kg in proximal tibial metaphysis; format: functional; conditions: at 30 µg/kg

CP(=O)(O)CCC/C=C\C[C@@H]1[C@@H](/C=C/[C@@H](O)COc2ccccc2)[C@H](O)C[C@@H]1O
Derived trabecular number (Rattus norvegicus [1]): 4.86 mm-1 | Marrow area (Rattus norvegicus [2]): 0.86 mm² | Trabecular thickness (Rattus norvegicus [3]): 45.5 µm | Activity (Rattus norvegicus [4]): 31.04% | Derived trabecular number (Rattus norvegicus [5]): 4.83 mm-1 | Activity (Rattus norvegicus [6]): 498.01% | Connectivity density (Rattus norvegicus [7]): 59.66 mm**-3 | Directly measured thickness (Rattus norvegicus [8]): 127 µm | Activity (Rattus norvegicus [9]): 9.81% | Activity (Rattus norvegicus [10]): 38.61% | Periosteal mineralizing surface (Rattus norvegicus [11]): 10.35% | pIC50 (Prostacyclin receptor): < 5.00 | Periosteal mineral apposition rate (Rattus norvegicus [12]): 0.38 µm day-1 | pIC50 (Thromboxane A2 receptor): < 5.00 | Activity (Rattus norvegicus [13]): 5.72% | Periosteal mineral apposition rate (Rattus norvegicus [14]): 0.31 µm/day | Activity (Rattus norvegicus [15]): 23.57% | pIC50 [16]: < 5.00 | Activity (Rattus norvegicus [17]): 2.23% | Activity (Rattus norvegicus [18]): 495.65%
